Where two headings read alike, the source gives them in different places.

The term IC50 denotes the midpoint of a concentration-inhibition curve.

The target of data set [1] is T1, α-glucosidase (Saccharomyces cerevisiae, UniProt P53341). In words: α-Glucosidase inhibitory activity. The class given is biochemical.
The target of data set [2] is T2, porcine pancreatic α-amylase (Sus scrofa, UniProt P00690).
T2 sequence (P00690 16-511): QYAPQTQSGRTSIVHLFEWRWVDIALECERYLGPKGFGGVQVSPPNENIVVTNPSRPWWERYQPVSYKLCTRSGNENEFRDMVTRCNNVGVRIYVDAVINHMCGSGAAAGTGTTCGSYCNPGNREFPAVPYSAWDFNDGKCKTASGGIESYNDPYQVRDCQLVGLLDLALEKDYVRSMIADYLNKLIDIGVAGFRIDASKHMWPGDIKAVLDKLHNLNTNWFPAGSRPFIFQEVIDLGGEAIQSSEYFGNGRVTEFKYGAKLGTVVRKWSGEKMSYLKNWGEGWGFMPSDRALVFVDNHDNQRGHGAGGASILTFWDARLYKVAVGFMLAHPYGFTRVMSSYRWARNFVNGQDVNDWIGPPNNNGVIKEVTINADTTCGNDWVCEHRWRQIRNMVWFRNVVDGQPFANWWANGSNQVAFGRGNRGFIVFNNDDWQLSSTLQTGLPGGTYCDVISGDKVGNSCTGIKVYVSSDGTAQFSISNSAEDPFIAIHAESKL
In words: α-Amylase inhibitory activity. The format is biochemical.

A short description of data set [3]: Free radical scavenging activity. The note with it: for IC50: read-out: (IC50 ± SEM) Antioxidant activity (DPPH radical). Put shortly:
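Test compound in DMSO mixed with 0.2 mM DPPH in 95% methanol (1:3 by volume) and held 1 h in the dark at room temperature. Absorbance read at 517 nm; scavenging calculated relative to control, with ascorbic acid as reference. IC50 from non-linear regression; triplicate; mean ± SEM.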

For data set [4] the following is noted: in vivo study by Wang et al. ref 55; cited from earlier work.
The subject of data set [5] is Caco-2 monolayer. The note with it: Caco-2 cell model ref 55; cited from earlier work.
For data set [6], the system named is C57BL/KsJ-db/db mice. Particulars: Jung et al. ref 52; cited from earlier work.
Data set [7] concerns fructosamine formation in BSA-fructose model. In words: Fructosamine inhibition, NBT assay, BSA-fructose model. The format is biochemical. Particulars: 50 °C 24 hours. Put shortly:
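Test compound and BSA-fructose solution mixed 1:1 and incubated at 50 °C for 24 h, with aminoguanidine as positive control. Incubated mixture was treated with 300 μM NBT in 0.1 M sodium carbonate, pH 10.6, at 37 °C for 15 min, then absorbance read at 530 nm. Inhibition was calculated with control and sample blanks. Run in triplicate; mean ± SEM.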

In data set [8] the test system is AGEs formation in BSA-fructose model. Kind of data set: AGEs inhibition, fluorescence, BSA-fructose model. Particulars: 50 °C 24 hours. The format is biochemical. The procedure, abridged:
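Test compound and BSA-fructose solution mixed 1:1 and incubated at 50 °C for 24 h, with aminoguanidine as positive control. An aliquot of the mixture was diluted fivefold and fluorescence read at excitation 375 nm and emission 440 nm. Inhibition was calculated from control, control blank, sample and sample blank intensities. Run in triplicate; IC50 derived; mean ± SEM.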

The conditions of data set [9]: cited from earlier work; for Stability improvement compared to ester form: rat plasma, Yang et al. ref 58.
In data set [10] the target is T3, α-amylase (Sus scrofa, UniProt P00690).
T3 sequence (P00690 16-511): T2 sequence (P00690 16-511)
The note with it: vs EGCG, Liu et al. ref 37; cited from earlier work.

The target of data set [11] is T1, α-glucosidase. The note with it: vs EGCG, Liu et al. ref 37; cited from earlier work.
For data set [12], the system named is 3T3-L1 cells. In words: MTT cytotoxicity assay. The format is cell-based. Particulars: 3T3-L1, up to 50 μM, 12 hours. Put shortly:
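3T3-L1 cells grown in DMEM with 10% FBS, 1% penicillin–streptomycin and 0.2% amphotericin at 37 °C, 5% CO2. Seeded at 2.0 × 10^4 cells/well overnight, PBS-washed, then exposed to test compound (0–50 μM in DMEM) for 12 h. After washing, 0.05% MTT in DMEM for 3 h; formazan dissolved in DMSO and read at 590 nm (reference 620 nm). IC50 by non-linear regression; triplicate.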
In general terms: Tetrazolium dyes change colour on reduction, which living cells bring about.

Data set [13] is described as follows: Stability under physiological conditions. The class given is physicochemical. Particulars: 200 μM, 1X PBS pH 7.4, 37 °C, 10 days. Put shortly: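 Test compound at 200 μM in 1X PBS, pH 7.4, incubated at 37 °C. A sample taken immediately was extracted three times with ethyl acetate, evaporated and stored at −20 °C; a second sample was extracted likewise after 10 days. Both residues were analysed by LC-MS on a C18 column.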

T1 sequence (P53341 whole entry): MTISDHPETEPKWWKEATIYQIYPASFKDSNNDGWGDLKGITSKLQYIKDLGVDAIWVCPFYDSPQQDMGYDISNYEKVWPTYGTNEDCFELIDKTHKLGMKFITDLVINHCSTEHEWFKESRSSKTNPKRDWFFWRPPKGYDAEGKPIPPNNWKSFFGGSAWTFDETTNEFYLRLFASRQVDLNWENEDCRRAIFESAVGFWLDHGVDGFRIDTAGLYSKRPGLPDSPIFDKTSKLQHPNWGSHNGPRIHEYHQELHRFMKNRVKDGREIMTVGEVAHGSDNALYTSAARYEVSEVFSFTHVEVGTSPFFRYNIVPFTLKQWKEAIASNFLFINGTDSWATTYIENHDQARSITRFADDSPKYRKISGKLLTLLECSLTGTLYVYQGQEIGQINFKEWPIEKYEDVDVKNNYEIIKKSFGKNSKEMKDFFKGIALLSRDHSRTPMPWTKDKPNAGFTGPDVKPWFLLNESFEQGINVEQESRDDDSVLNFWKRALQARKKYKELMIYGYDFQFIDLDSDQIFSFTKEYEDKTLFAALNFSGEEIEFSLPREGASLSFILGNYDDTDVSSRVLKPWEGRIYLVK

Turning to `CCCCCCCCCCCCNC(=O)/C=C/c1ccc(O)c(O)c1` [CA12, (E)-3-(3,4-Dihydroxyphenyl)-N-dodecylacrylamide], the IC50 in [1] was determined as 17.4 ± 0.87 µM; in [2] it was 72.8 ± 1.83 µM; in data set [3] (mean ± SEM, triplicate) it was 16.4 ± 0.48 µM.
`O=C1O[C@H]([C@@H](O)CO)C(O)=C1O` [Vitamin C, L-ascorbic acid, reference compound]: the “(IC50 ± SEM) α-Glucosidase inhibition” value in data set [1] (mean ± SEM, triplicate) is given as “No activity”. In addition, the “(IC50 ± SEM) α-Amylase inhibition” value in [2] (mean ± SEM, triplicate) is reported as “No activity”. Further, in data set [3] (mean ± SEM, triplicate), the IC50 is 32.7 ± 0.47 µM.
On to `O=C(O)/C=C/c1ccc(O)c(O)c1` [CA, Caffeic acid], for which the IC50 in data set [3] (mean ± SEM, triplicate) came to 34.3 ± 0.52 µM. The Bioavailability in data set [4] is reported as 14.70%. Moreover, the Caco-2 monolayer permeability entry in data set [5] is listed as “poor”. Also, in data set [6], the “Blood glucose lowering effect” value was “significant blood glucose lowering effect”.
As for `CCCCNC(=O)/C=C/c1ccc(O)c(O)c1` [CA4, (E)-3-(3,4-Dihydroxyphenyl)-N-butylacrylamide], the IC50 in data set [1] is 38 ± 1.57 µM; in data set [2], more than 500 µM; in [3] (mean ± SEM, triplicate), 20.8 ± 0.45 µM.
The corresponding values for `CCCCCCCCCCCCCCCCNC(=O)/C=C/c1ccc(O)c(O)c1` [CA16, (E)-3-(3,4-Dihydroxyphenyl)-N-hexadecylacrylamide] are 24.8 ± 0.46 µM, 58.4 ± 2.68 µM and 15.1 ± 0.3 µM.
The corresponding values for `CCCCCCCCNC(=O)/C=C/c1ccc(O)c(O)c1` [CA8, (E)-3-(3,4-Dihydroxyphenyl)-N-octylacrylamide] are 13.7 ± 0.44 µM, more than 500 µM and 24.3 ± 0.58 µM.
The corresponding values for `CCCCCCNC(=O)/C=C/c1ccc(O)c(O)c1` [CA6, (E)-3-(3,4-Dihydroxyphenyl)-N-hexylacrylamide] are 51.5 ± 2.36 µM, more than 500 µM and 23.7 ± 0.59 µM.
For `N=C(N)NN` [AG, Aminoguanidine, reference compound], the “Inhibition of fructosamine formation” value in data set [7] (5 mM) is given as 9%; in data set [7] (10 mM) it was 30%. For the same molecule, the figures for the “Inhibition of AGEs” value in data set [8] (5 mM) and in [8] (10 mM) were 43% and 70%, respectively.
`C[C@H]1O[C@H](O[C@H]2[C@H](O)[C@@H](O)[C@@H](O[C@H]3[C@H](O)[C@@H](O)C(O)O[C@@H]3CO)O[C@@H]2CO)[C@H](O)[C@@H](O)[C@@H]1N[C@H]1C=C(CO)[C@@H](O)[C@H](O)[C@H]1O` (stereo partly shown) [Acarbose, reference compound]: the “(IC50 ± SEM) Antioxidant activity (DPPH radical)” value in data set [3] (mean ± SEM, triplicate) is reported as “No activity”.
Regarding `O=C(/C=C/c1ccc(O)c(O)c1)OCCc1ccccc1` [CAPE, caffeic acid phenethyl ester], the “Stability in rat plasma” value in data set [9] (esterases ref 57) is “rapid decomposition”.
For the molecule EGCG palmitate, in data set [10], the “α-Amylase inhibition better than EGCG” value is on record as 4.5 times. In addition, in data set [11], the “α-Glucosidase inhibition better than EGCG” value is listed as 52 times.
Consider `O=C(/C=C/c1ccc(O)c(O)c1)NCCc1ccccc1` [CAPA, caffeic acid phenethyl amide], for which the “Stability improvement compared to ester form” value was 118 fold in data set [9] (25 °C) and 77 fold in data set [9] (37 °C).
With `CCCCCCCCCCNC(=O)/C=C/c1ccc(O)c(O)c1` [CA10, (E)-3-(3,4-Dihydroxyphenyl)-N-decylacrylamide], the IC50 in [1] is 19.1 ± 0.64 µM; in data set [2], more than 500 µM; in data set [3] (mean ± SEM, triplicate), 23.4 ± 0.77 µM.
`CCCCCCCCCCCCCCNC(=O)/C=C/c1ccc(O)c(O)c1` [CA14, (E)-3-(3,4-Dihydroxyphenyl)-N-tetradecylacrylamide]: the IC50 in data set [1] is 1.94 ± 0.06 µM; in [2] it was 27 ± 0.83 µM; in [3] (mean ± SEM, triplicate) it was 14 ± 0.38 µM. Further, the “α-Glucosidase inhibition potency relative to parent CA” value in data set [1] (ratio of IC50 values, vs CA) was determined as 6392 times. The “α-Glucosidase inhibition potency relative to acarbose” value in [1] (ratio of IC50 values, vs acarbose) was 113 times. Also, the “Antioxidant activity relative to 15c” value in data set [3] (ratio of DPPH IC50 values, vs 15c) was found to be 1.2 fold. Also, the “Antioxidant activity relative to CA” value in data set [3] (ratio of DPPH IC50 values, vs CA) was found to be 2.5 times. Further, the “Antioxidant activity relative to Vitamin C” value in [3] (ratio of DPPH IC50 values, vs Vitamin C) stood at 2.3 fold. Further, the figures for the “Inhibition of fructosamine formation” value in data set [7] (5 mM) and in data set [7] (10 mM) were 33% and 70%, respectively. In addition, the “Inhibition of AGEs” value was determined as 44% in data set [8] (5 mM) and 79% in [8] (10 mM). In [12], the “Cytotoxicity (cell viability, MTT)” value is on record as “no significant cytotoxicity”. Also, the “Stability under physiological conditions (degradation by LC-MS)” value in data set [13] was “did not exhibit any degradation”.

(Values after paper PMC12573768 (RSC Advances, 2025).)
